Values joined by “and” are separate entries in the source; they are usually repeats but may differ in a detail not shown here. Identical values can stand only once.
Key:
[1] = Partition coefficient (logP); format: physicochemical; settings: octanol/water
[2] = test system: P388; assay: Maximum % T/C with mitomycin C against P-388 murine leukemia cells in mice.; format: functional, Mus musculus
Method in brief: (§1)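 P-388 ascites leukemia, 10⁶ cells implanted ip in female CDF₁ mice. Six mice per dose, with 10 saline-injected controls. A six-mouse mitomycin C group was run at each dose in the same experiment. % T/C = median survival time treated/control × 100 at the optimal dose. MED is the lowest dose giving T/C ≥ 125.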

[3] = test system: P388; assay: Optimal dose required for antitumor activity against P-388 murine leukemia cells in mice.; format: functional, Mus musculus; method in brief: as §1
[4] = Therapeutic ratio as optimal dose/minimal effective dose; format: ADME; settings: mouse, p388; read-out: TR
[5] = test system: P388; assay: Maximum % T/C against P-388 murine leukemia cells in mice.; format: functional, Mus musculus; method in brief: as §1
[6] = test system: P388; assay: Minimum effective dose required for antitumor activity against P-388 murine leukemia cells; format: functional; settings: Mus musculus, read-out: MED; method in brief: as §1
[7] = test system: P388; assay: Leukopenia % change in WBC at optimal dose on 3rd day.; format: functional, Mus musculus
[8] = test system: L1210; assay: Optimal dose required for antitumor activity L-1210 leukemia cells in mice.; format: functional, Mus musculus
Method in brief: (§2)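 L-1210 leukemia in mice, run by the standard NCI protocol with one dose on day 1. % T/C is based on survival. Repeated assays are reported as both values.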

[9] = test system: L1210; assay: Minimum effective dose required for antitumor activity against L-1210 leukemia cells in mice.; format: functional; settings: Mus musculus, read-out: MED; method in brief: as §2
[10] = test system: L1210; assay: Maximum % T/C against L-1210 leukemia cells in mice.; format: functional, Mus musculus; method in brief: as §2
[11] = test system: B16; assay: (§3) Average weight change after ip administration in B-16 melanoma in mice (dose mg/kg/day); format: functional, Mus musculus
Method in brief: (§4)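 B-16 melanoma in mice, run by the standard NCI protocol. Drug given ip on days 1, 4 and 7, ten mice per dose. Read-outs were median survival time as % T/C of controls and average body-weight change in g.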

[12] = test system: B16; assay: Average weight change after ip administration of in B-16 melanoma in mice (dose mg/kg/day); format: functional, Mus musculus; method in brief: as §4
[13] = test system: B16; assay: (§5) Median survival time (% T/C) after ip administration in B-16 melanoma in mice (dose mg/kg/day); format: functional, Mus musculus; method in brief: as §4
[14] = test system: B16; assay: as §5; format: functional, Mus musculus; method in brief: as §4; remark: listed apart in the source
[15] = test system: B16; assay: as §3; format: functional, Mus musculus; method in brief: as §4; remark: listed apart in the source

Row | Compound | logP [1] | T/C [2] | Dose [3] | selectivity ratio [4] | T/C [5] | minimal effective dose [6] | Change in WBC [7] | Dose [8] | minimal effective dose [9] | T/C [10] | Average weight change [11] | Average weight change [12] | T/C [13] | T/C [14] | Average weight change [15]
1 | COC12[C@@H]3N[C@@H]3CN1C1=C(C(=O)C(NCCc3ccccc3)=C(C)C1=O)[C@@H]2COC(N)=O (stereo partly specified) | 2.48 | 194% | 25.6 mg/kg | 16 | – | – | – | – | – | – | – | – | – | – | –
2 | COC12[C@@H]3N[C@@H]3CN1C1=C(C(=O)C(NCCc3ccc(O)c(O)c3)=C(C)C1=O)[C@@H]2COC(N)=O (stereo partly specified) | – | 233% | 12.8 mg/kg | 1 | 139% | 12.8 mg/kg | – | – | – | – | – | – | – | – | –
3 | COC12[C@@H]3N[C@@H]3CN1C1=C(C(=O)/C(=N/CCO)C(C)=C1O)[C@@H]2COC(N)=O (stereo partly specified) | -0.81 | 228% | 25.6 mg/kg | 16 | 228% | 1.6 mg/kg | -38% | – | – | – | – | – | – | – | –
4 | COC12[C@@H]3N[C@@H]3CN1C1=C(C(=O)/C(=N/CCF)C(C)=C1O)[C@@H]2COC(N)=O (stereo partly specified) | 0.18 | 268% | 6.4 mg/kg | 16 | >316% | 0.4 mg/kg | – | – | – | – | – | – | – | – | –
5 | COC(C/N=C1/C(=O)C2=C(C(O)=C1C)N1C[C@H]3N[C@H]3C1(OC)[C@H]2COC(N)=O)OC (stereo partly specified) | – | 224% | 6.4 mg/kg | 8 | 200% | 0.8 mg/kg | -44% | 24 mg/kg | 6 mg/kg | 151% | – | – | – | – | –
6 | COC12[C@@H](COC(N)=O)C3=C(C(O)=C(C)/C(=N\CCS)C3=O)N1C[C@@H]1[C@H]2N1C (stereo partly specified) | – | 268% | 25.6 mg/kg | 8 | 179% | 3.2 mg/kg | – | 48 mg/kg | 12 mg/kg | 129% | – | – | – | – | –
7 | CCSCC/N=C1/C(=O)C2=C(C(O)=C1C)N1C[C@H]3N[C@H]3C1(OC)[C@H]2COC(N)=O (stereo partly specified) | 1.66 | 268% | 12.8 mg/kg | 8 | 205% | 1.6 mg/kg | – | 24 mg/kg | 12 mg/kg | 141% | -1.2 g and -0.8 g | -1.7 g | 190% and 175% and 144% | – | –
8 | COC12[C@@H](COC(N)=O)C3=C(C(=O)C(C)=C(NCCCl)C3=O)N1C[C@@H]1[C@H]2N1C (stereo partly specified) | – | >300% | 51.2 mg/kg | 8 | – | – | – | – | – | – | – | – | – | – | –
9 | COC12[C@@H]3N[C@@H]3CN1C1=C(C(=O)C(NCCCl)=C(C)C1=O)[C@@H]2COC(N)=O (stereo partly specified) | 0.74 | 245% | 12.8 mg/kg | 8 | – | – | -7% | – | – | – | – | – | – | – | –
10 | COC12[C@@H]3N[C@@H]3CN1C1=C(C(=O)/C(=N/CCS)C(C)=C1O)[C@@H]2COC(N)=O (stereo partly specified) | 0.63 | 181% | 12.8 mg/kg | 64 | 313% | 0.2 mg/kg | -35% | 9.6 mg/kg | 1.6 mg/kg | 168% | -0.5 g | – | 218% | 190% | -0.5 g
11 | COC12[C@@H]3N[C@@H]3CN1C1=C(C(=O)/C(=N/CCN3CCOCC3)C(C)=C1O)[C@@H]2COC(N)=O (stereo partly specified) | – | 211% | 25.6 mg/kg | 4 | 150% | 6.4 mg/kg | – | 96 mg/kg | 48 mg/kg | 132% | – | – | – | – | –

Source: ChEMBL document CHEMBL1122307, “Mitomycin C and porfiromycin analogues with substituted ethylamines at position 7” (J Med Chem, 1983)
